{"data": "Results collected from several papers"}
{"SMILES": "C[C@@H](C(=O)N1Cc2c(-c3ccc(C(=O)N4CCCc5ccccc54)cc3)cnn2C[C@@H]1C)c1ccccc1", "test": "HPLC", "setting": "pH 7.4", "measurement": "chromatographic logD", "value": 4.8}
{"SMILES": "Fc1cccc(Nc2nc(-c3ccccn3)nc3ccccc23)c1", "test": "metabolic stability", "test system": "human, liver microsomes", "measurement": "microsomal CLint", "value": "81 µL/min/mg"}
{"SMILES": "CC(C)(C)[Si](C)(C)OCCCN(c1ccc(F)cc1)c1c(-c2ccccn2)nc2ccccn12", "test": "metabolic stability", "test system": "rat, hepatocytes", "measurement": "hepatocyte CLint", "value": "42 µL/min/10⁶ cells"}
{"SMILES": "c1ccc(-c2nc(NCCn3ccnc3)c3ccccc3n2)nc1", "test": "metabolic stability", "test system": "human, liver microsomes", "measurement": "microsomal CLint", "value": "36 µL/min/mg"}
{"SMILES": "C[C@H](C(=O)N[C@@H]1COc2ccccc2[C@H]1S(C)(=O)=O)c1ccc(F)cc1", "test": "metabolic stability", "test system": "rat, liver microsomes", "setting": "1 µM", "measurement": "microsomal CLint", "value": "55 µL/min/mg"}
{"SMILES": "COc1cc(C(=O)NC2CCN(C)CC2)c(F)cc1Nc1ncc(C(F)(F)F)c(Oc2cccc3c2C(=O)N(C)C3)n1", "test system": "human, plasma", "setting": "oral, 300 mg, multiple doses, once daily, patients", "measurement": "CL/F", "value": "107 mL/min"}
{"SMILES": "COc1ccc2nc(-c3ccccn3)c(N(C)c3ccc(F)cc3)n2c1", "test": "metabolic stability", "test system": "rat, hepatocytes", "measurement": "hepatocyte CLint", "value": "> 300 µL/min/10⁶ cells"}
{"SMILES": "c1ccc(-c2nc(N3CCc4ncccc4C3)c3ccccc3n2)nc1", "test": "metabolic stability", "test system": "human, liver microsomes", "measurement": "microsomal CLint", "value": "71 µL/min/mg"}
{"SMILES": "CCOC(=O)C1=C(C)N/C(=C/c2cc(C)n(Cc3ccc(C(F)(F)F)cc3)c2C)C1=O", "test": "HPLC", "setting": "pH 7.4", "measurement": "chromatographic logD", "value": 3.5}
{"SMILES": "CCNCCCNC/C=C\\CNCCCNCC", "test system": "human, plasma", "setting": "intravenous, 100 mg, patients, infusion", "measurement": "clearance", "value": "5510 mL/min"}
{"SMILES": "OC[C@H]1O[C@@H](c2ccc(Cl)c(Cc3ccc(O[C@H]4CCOC4)cc3)c2)[C@H](O)[C@@H](O)[C@@H]1O", "test system": "human, urine", "setting": "oral, 2.5 mg, single dose", "measurement": "renal clearance", "value": "29.1 mL/min"}
{"SMILES": "CCOC(=O)C1=C(C)N/C(=C/c2cc(C)n(-c3ccc(N4CCOCC4)cc3)c2C)C1=O", "test": "HPLC", "setting": "pH 7.4", "measurement": "chromatographic logD", "value": 2.8}
{"SMILES": "COc1cccnc1-c1nc2ccccn2c1N(C)c1ccc(F)cc1", "test": "metabolic stability", "test system": "rat, hepatocytes", "measurement": "hepatocyte CLint", "value": "> 300 µL/min/10⁶ cells"}
{"SMILES": "c1ccc(-c2nc(NCc3ccco3)c3ccccc3n2)nc1", "test": "metabolic stability", "test system": "human, liver microsomes", "measurement": "microsomal CLint", "value": "71 µL/min/mg"}
{"SMILES": "CS(=O)(=O)CCC#N", "test system": "human, plasma", "setting": "oral, 100 mg, single dose, fasted", "measurement": "CL/F", "value": "0.3 mL/min/kg"}
{"SMILES": "Cc1ccc(C(=O)N(CCCN)[C@@H](c2oc3cc(Cl)ccc3c(=O)c2Cc2ccccc2)C(C)C)cc1", "test system": "human, plasma", "setting": "intravenous, 5 mg/m², single dose, patients, infusion", "measurement": "clearance", "value": "20.5 mL/min"}
{"SMILES": "O=C1C2N=CN3C(NCc4c(F)ccc5c4CCO5)=NC=C(c4cnc(C(F)(F)F)cc4CN1CC(F)F)C23 (stereo not drawn)", "test": "metabolic stability", "test system": "rat, liver microsomes", "setting": "100 µM, 30 min", "measurement": "scaled CLint", "value": "20 mL/min/kg"}
{"SMILES": "Fc1ccc(Nc2c(-c3ccccn3)nc3ccccn23)nc1", "test": "metabolic stability", "test system": "rat, hepatocytes", "measurement": "hepatocyte CLint", "value": "18 µL/min/10⁶ cells"}
{"SMILES": "c1cnc2ccc(Nc3nc(NC4CC4)c4nc[nH]c4n3)cc2c1", "test system": "human, plasma", "setting": "oral, 200 mg/m², patients", "measurement": "CL/F", "value": "1350 mL/min"}
{"SMILES": "CN(c1ccc(F)cc1)c1c(-c2ccc(F)cn2)nc2ccccn12", "test": "metabolic stability", "test system": "rat, hepatocytes", "measurement": "hepatocyte CLint", "value": "> 300 µL/min/10⁶ cells"}
{"SMILES": "c1ccc(-c2nc(N3CCCC3c3ccccn3)c3ccccc3n2)nc1 (stereo not drawn)", "test": "metabolic stability", "test system": "human, liver microsomes", "measurement": "microsomal CLint", "value": "62 µL/min/mg"}
{"SMILES": "CC(C)CCN(c1ccc(F)cc1)c1c(-c2ccccn2)nc2ccccn12", "test": "metabolic stability", "test system": "rat, hepatocytes", "measurement": "hepatocyte CLint", "value": "> 300 µL/min/10⁶ cells"}
{"SMILES": "c1ccc(-c2nc(NCCn3cnc4ccccc43)c3ccccc3n2)nc1", "test": "metabolic stability", "test system": "human, liver microsomes", "measurement": "microsomal CLint", "value": "150 µL/min/mg"}
{"SMILES": "COc1cccc(-c2nc3ccccn3c2Nc2ccc(F)cc2)n1", "test": "metabolic stability", "test system": "rat, hepatocytes", "measurement": "hepatocyte CLint", "value": "> 300 µL/min/10⁶ cells"}
{"SMILES": "Cn1nccc1-c1nc(N2CCC(c3ccccn3)C2)c2ccccc2n1 (stereo not drawn)", "test": "metabolic stability", "test system": "human, liver microsomes", "measurement": "microsomal CLint", "value": "59 µL/min/mg"}
{"SMILES": "CN(C)C(=O)c1ccc(-c2c(-c3ccccn3)nc3n2CCC3)cc1", "test": "metabolic stability", "test system": "rat, hepatocytes", "measurement": "hepatocyte CLint", "value": "< 1 µL/min/10⁶ cells"}
{"SMILES": "Cc1cccc(N2CCN(c3nc(-c4ccccn4)nc4ccccc34)CC2)n1", "test": "metabolic stability", "test system": "human, liver microsomes", "measurement": "microsomal CLint", "value": "165 µL/min/mg"}
